Results on two molecules are retold here after PMC6525014 (Journal of labelled compounds & radiopharmaceuticals, 2019).

As usually defined, the half-life is the time needed for the level to fall by half in the phase considered. The low end stands for rapid decline, the high end for slow decline.

Series [1] in a line: Metabolic stability in pooled CD-1 mouse liver microsomes. The format is in vitro ADME. Particulars: for half-life at 1 μM: CD-1, mouse, pooled mouse liver microsomes, pH 7.4. The procedure, abridged: (§1)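 Pooled liver microsomes (CD-1 mouse, SD rat or human) at 0.5 mg/mL, with 1 μM test compound, 1.7 mM β-NADPH and 3.3 mM MgCl2 in 0.1 M phosphate pH 7.4, 37°C, DMSO <0.1% final. Samples at 0, 5, 10, 15, 30, 45, 60 min were quenched in cold acetonitrile with internal standard. Parent remaining measured by negative-ion MRM LC–MS/MS. t1/2 from ln(remaining) versus time. Controls: no-NADPH, verapamil.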
For orientation: Liver microsomes are vesicles of endoplasmic reticulum, rich in cytochrome P450 enzymes.

Series [2] in a line: Metabolic stability in pooled human liver microsomes. Conditions: for half-life at 1 μM: human, pooled human liver microsomes, pH 7.4. It is filed as in vitro ADME. The procedure, abridged: as §1
The nature of series [3]: Metabolic stability in pooled SD rat liver microsomes. It is filed as in vitro ADME. Particulars: for half-life at 1 μM: SD, rat, pooled rat liver microsomes, pH 7.4. The procedure, abridged:
as §1

A further series has as its system obese mice. Particulars: earlier work of the authors; cited from earlier work.

`CC(C)c1ccc2oc3nc(N)c(C(=O)O)cc3c(=O)c2c1` [Compound 1, amlexanox]: the half-life at 1 μM in series [1], in series [2] and in series [3] was more than 1 h throughout. Also, the “more unmetabolized amlexanox remaining compared to d2-amlexanox” value in series [1] (mice liver microsomes, after 60 min) is reported as “about 8%”; in series [2] (human liver microsomes, after 60 min) it was “about 8%”. Further, in the series on obese mice, the “effects in obese mice” value was “weight loss in obese mice, improved insulin sensitivity, and reduced hepatic steatosis and inflammation”.
Turning to `[2H]CC([2H])(C)c1ccc2oc3nc(N)c(C(=O)O)cc3c(=O)c2c1` (stereo not shown) [Compound 5, 2-Amino-5-oxo-7-(propan-2-yl-1,2-d2)-5H-chromeno[2,3-b]pyridine-3-carboxylic acid], the half-life at 1 μM in series [1], in series [2] and in series [3] was more than 1 h throughout. Also, in series [3] (rat liver microsomes), the “stability relative to amlexanox” value is listed as “more stable than amlexanox (1)”.
